# Bioassay records deposited in PubChem by several laboratories.
# Rin1-Abl PPI inh – inhibitors of human Rin1-Abl protein interaction. P00519+Q13671. TR-FRET Rin1/Abl binding, biochemical. inhibition, % at 7.35 µM. AID 588664. actives 0.4% (n = 360,000); in the data active = inhibition above about 5%, passing the limit was not always enough
# Rpn11 block – inhibitors of human proteasome Rpn11; O00487; human 26S proteasome, Ub4-pepOG fluorescence polarization; 20S core pre-blocked with epoxomicin; inhibition, % at 20 µM; actives 0.59% (n = 360,000);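 active = inhibition at 20 µM, scaled to each plate's controls, above about 33%, limit read from the data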
# CSN deneddyl inh – CSN deneddylation inhibition; actives 0.38% (n = 360,000); AID 651999; inhibition, % at 12.5 µM; Purified CSN, SCF-Nedd8-OG deneddylation, fluorescence polarization;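 active = pattern-corrected inhibition above about 35%, with an unprinted fluorescence ratio check between 0.5 and 1.5, limit read from the data, passing the limit was not always enough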
#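 Assay system: purified human Csn5 enzyme expressed in HEK293T cells; Input: 0.24 nM Csn5 enzyme, final concentration; Reagent: 10 nM SCFSkp2-Nedd8OG; Compound dosing: 12.5 µM single point; Times: reaction 90 min, room temperature; Technique: fluorescence polarization readout.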
# HNF4A DNA FP – change in binding of human HNF4 alpha to DNA; actives 0.3% (n = 360,000); activity change, % at 10 µM; AID 1224865; HNF4a-FITC DNA binding, fluorescence polarization, 1 h; P41235; in the data active = activity change above about 30%, passing the limit was not always enough
# TPT1 inhibitor – inhibitors of Candida albicans tRNA 2'-phosphotransferase TPT1; recombinant caTPT1, FP RNA substrate dephosphorylation; inhibition, % at 5 µM; actives 0.81% (n = 300,000);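 active = inhibition above the mean of all tested compounds plus 3 SD, set per screening campaign, cut at about 24% in these data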
# Neddylation inh – cullin neddylation inhibition | TR-FRET cullin neddylation, biochemical | AID 651699 | inhibition, % at 25 µM | actives 0.58% (n = 360,000); in the data active = inhibition above about 36%
# Target sequence (P61081 whole entry, looked up): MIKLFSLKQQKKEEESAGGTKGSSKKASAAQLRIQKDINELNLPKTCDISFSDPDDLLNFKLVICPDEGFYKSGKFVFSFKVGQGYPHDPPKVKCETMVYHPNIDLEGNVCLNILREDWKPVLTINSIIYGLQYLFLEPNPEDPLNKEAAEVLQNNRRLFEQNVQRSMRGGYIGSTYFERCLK
# Target sequence (Q13564 whole entry, looked up): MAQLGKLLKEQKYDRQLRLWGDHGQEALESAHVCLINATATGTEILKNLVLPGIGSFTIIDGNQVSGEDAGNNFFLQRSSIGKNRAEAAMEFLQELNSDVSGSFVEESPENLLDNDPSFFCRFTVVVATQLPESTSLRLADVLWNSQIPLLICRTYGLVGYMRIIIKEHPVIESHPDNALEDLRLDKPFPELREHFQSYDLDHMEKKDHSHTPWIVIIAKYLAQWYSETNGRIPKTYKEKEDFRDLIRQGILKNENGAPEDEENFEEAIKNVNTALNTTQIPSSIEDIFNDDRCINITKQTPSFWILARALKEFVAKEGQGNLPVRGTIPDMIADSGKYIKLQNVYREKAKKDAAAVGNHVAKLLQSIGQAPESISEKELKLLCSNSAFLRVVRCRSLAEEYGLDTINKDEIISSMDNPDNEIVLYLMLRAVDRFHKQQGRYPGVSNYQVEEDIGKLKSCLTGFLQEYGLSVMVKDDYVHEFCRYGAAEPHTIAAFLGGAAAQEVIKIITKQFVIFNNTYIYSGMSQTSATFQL
# caTPT1 confirm – confirmation of Candida albicans TPT1 inhibitors. actives 74% (n = 2,400). AID 2149. recombinant caTPT1, fluorescence polarization, RNase T1 coupled. inhibition, % at 5 µM. shares compounds with TPT1 inhibitor;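 active = inhibition above the primary screen limit, the mean inhibition of all tested compounds plus 3 SD, cut at about 25% in these data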
# RNase T1 counter – RNase T1 inhibition in TPT1 counter-screen | shares compounds with TPT1 inhibitor | RNase T1 cleavage, fluorescence polarization, 1536-well | inhibition, % at 5 µM | actives 83% (n = 2,400) | AID 2153;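 active = inhibition above the solvent-only control well mean plus 3 SD, limit set per screening run, cut at about 23% in these data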;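 also: inhibitors block cleavage so intact labeled substrate keeps polarization high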
# Rpn11 confirm – Rpn11 inhibition confirmation, single concentration. purified human 26S proteasome, Ub4-pepOG fluorescence polarization; proteasome pretreated with epoxomicin. inhibition, % at 20 µM. shares compounds with Rpn11 block. actives 29% (n = 1,900)
# MMP-2 counter-1 – blocks human MMP-2, flagging nonselective RPN11 hits. shares compounds with Rpn11 block. recombinant MMP-2, FRET peptide cleavage fluorescence. inhibition, % at 20 µM. actives 4% (n = 1,900). AID 602330;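 also: human MMP-2 activated beforehand with APMA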
# Thrombin FP – blocks bovine thrombin, flagging nonselective RPN11 hits; shares compounds with Rpn11 block; bovine thrombin cleavage of Ub4-pepOG, fluorescence polarization; AID 602333; inhibition, % at 20 µM; actives 13% (n = 1,900);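 active = mean inhibition at least 40% at 20 µM, or signal 3 deviations below plate average, so some actives read negative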
# CSN5 deneddyl – Csn5 (human) deneddylation inhibition, single-concentration validation | shares compounds with CSN deneddyl inh | Csn5 deneddylation of SCF-Nedd8OG, fluorescence polarization, 90 min | inhibition, % at 16.6 µM | actives 62% (n = 540); in the data active = inhibition above about 50%
# MMP-2 counter-2 – blocks human MMP-2 in a CSN deneddylation counter-screen | recombinant MMP-2, FRET substrate fluorescence, 60 min | inhibition, % at 16.6 µM | shares compounds with CSN deneddyl inh | actives 33% (n = 540);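 active = corrected plate-normalized z-score of 5 or more, or -5 or less, or inhibition of 15% or more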
# Thrombin counter – thrombin (bovine) inhibition, counter-screen for CSN hits; shares compounds with CSN deneddyl inh; bovine thrombin cleavage of Ub4-pepOG, fluorescence polarization; inhibition, % at 16.6 µM; actives 49% (n = 540); AID 720656;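 active = inhibition at or above a set limit, with a fluorescence interference ratio between 0.5 and a set maximum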
# Hits are given with their value; . = inactive; / = no result shown; + = active, no number. Compounds with a hit are over-represented: about 2.4% of the library has one in this group of screens. Rule as the data show it, unless noted: active = inhibition above about 40%; inactive = the rest.
SMILES,Rin1-Abl PPI inh,Rpn11 block,CSN deneddyl inh,HNF4A DNA FP,TPT1 inhibitor,Neddylation inh,caTPT1 confirm,RNase T1 counter,CSN5 deneddyl,MMP-2 counter-2,Thrombin counter,others
Cn1ccc(C(=O)NC(=S)Nc2ccc([N+](=O)[O-])cc2O)n1,.,.,.,.,/,.,/,/,/,/,/,
CC(Sc1ccc(S(=O)(=O)N2CCN(C)CC2)cn1)C(=O)NC1CCCCC1 (configuration not stated),.,.,.,.,/,.,/,/,/,/,/,
O=C1/C(=C/c2ccc(O)cc2)SC(=S)N1CC1CCCO1 (configuration not stated),.,/,94,91,75,.,81,83,.,.,.,
COc1ccc(NC(=O)CN(C)C(=O)c2ccc(-c3ccccc3Cl)o2)cc1,.,.,.,.,.,.,/,/,/,/,/,
NS(=O)(=O)c1cc(C(=O)NC2CCSc3ccccc32)ccc1Cl (configuration not stated),.,106,64,.,54,.,67,.,.,.,49,Rpn11 confirm=98;MMP-2 counter-1=.;Thrombin FP=61
CCOC(=O)c1oc2cc(O)ccc2c(=O)c1-c1ccccc1OC,.,.,.,.,.,.,/,/,/,/,/,
O=C1Nc2ccc(Br)cc2C12NNc1ccccc1O2 (configuration not stated),.,/,52,.,83,.,105,110,129,.,17,
O=C(Nc1cccnc1)c1cc(S(=O)(=O)N2CCCCC2)c(Cl)cc1Cl,.,.,.,.,.,.,/,/,/,/,/,
CC1(C)CC(NC(=O)c2ccc(Cl)c(S(=O)(=O)N(Cc3ccccc3)c3ccccc3)c2)CC(C)(C)N1,/,.,.,.,.,.,/,/,/,/,/,
O=C(CSc1nc2[nH]ncc2c(=O)[nH]1)N1CCCCC1,.,.,.,.,.,.,/,/,/,/,/,
O=C(/C=C/c1ccc([N+](=O)[O-])cc1)/C=C/c1ccco1,.,.,46,.,27,.,.,31,77,.,.,
C=CCN1c2ccc(Br)cc2C(=O)CS1(=O)=O,.,.,.,.,/,.,/,/,/,/,/,
O=C(Nc1nc(-c2ccco2)cs1)c1ccccc1,.,45,.,.,.,.,/,/,/,/,/,Rpn11 confirm=.;MMP-2 counter-1=.;Thrombin FP=.
CCOc1cc(/C=C2/SC(=S)N(Cc3ccccc3)C2=O)ccc1O,.,/,42,38,26,.,38,48,59,.,85,
COc1ccc(/C=C2\C(=O)NC(=S)N2C(=O)c2ccc(F)cc2)cc1,.,+,65,72,148,.,156,145,/,-38,.,Rpn11 confirm=+;MMP-2 counter-1=.;Thrombin FP=+
N#C/C(=C/c1ccc(N2CCOCC2)o1)c1ccc(Br)cc1,.,/,80,.,+,.,171,159,+,-37,.,
Cc1ccnc(NS(=O)(=O)c2cc(-c3cc(C)no3)ccc2C(C)C)c1,.,.,.,.,.,.,/,/,/,/,/,
O=[N+]([O-])c1ccc(N2N=C(c3ccco3)CC2c2ccccc2)cc1 (configuration not stated),.,/,42,50,135,.,107,108,83,.,36,
CCC1=NN2C(=N)/C(=C\c3ccc(SCc4ccco4)o3)C(=O)N=C2S1,.,80,78,.,48,.,29,43,.,16,17,Rpn11 confirm=.;MMP-2 counter-1=.;Thrombin FP=.
O=[N+]([O-])c1cccc(/C=N\N=C2c3ccccc3-c3ccccc32)c1O,.,.,.,.,.,.,/,/,/,/,/,
CN(C)c1ccc(/C=C/C=C2/SC(=S)N(c3ccccc3)C2=O)cc1,.,69.5,37.7,57.4,104.1,.,70.6,80.9,66.7,.,35.4,Rpn11 confirm=49.4;MMP-2 counter-1=.;Thrombin FP=.
O=C1/C(=C/C=C/c2ccco2)SC(=S)N1c1ccc(O)cc1,5.7,94.6,57.2,.,27.6,.,49.7,56.5,63.8,31.2,42.2,
CCCC(=O)Nc1ccccc1-c1nnc(SCC)[nH]c1=O,.,.,.,.,.,.,/,/,/,/,/,
COc1ccc([C@@H]2C[C@H]3[C@@H](CN2S(=O)(=O)c2ccccc2)C(=O)C[C@@H](c2ccccc2F)N3S(=O)(=O)c2ccc(C)cc2)cc1,.,.,.,.,/,.,/,/,/,/,/,
Cc1cc(=O)[nH]c(N/N=C/c2c(O)n(-c3ccccc3)c(=O)c3ccccc23)n1,.,65.9,.,.,36.0,.,32.0,38.9,/,/,/,Rpn11 confirm=43.2;MMP-2 counter-1=.;Thrombin FP=.
SMILES,Rin1-Abl PPI inh,Rpn11 block,CSN deneddyl inh,HNF4A DNA FP,TPT1 inhibitor,Neddylation inh,caTPT1 confirm,RNase T1 counter,CSN5 deneddyl,MMP-2 counter-2,Thrombin counter,others
CCOC(=O)c1cnc2c(C(=O)OCC)cnn2c1N,.,.,.,.,.,.,/,/,/,/,/,
O=c1c2ccccc2ncn1-c1ccccc1C(F)(F)F,.,.,.,.,.,.,/,/,/,/,/,
CCc1ccc(S(=O)(=O)c2ccc(-n3nc(C)cc3N)cc2)cc1,.,.,.,.,.,.,/,/,/,/,/,
CCNc1ccc(Br)cc(C(=O)/C=C/c2ccc3c(c2)OCO3)c1=O,.,71,47,.,31,.,26,48,71,.,24,Rpn11 confirm=.;MMP-2 counter-1=.;Thrombin FP=.
CCN(CC)c1ccc(/C=C2\CCC(/C=N/NC(=O)c3ccc(=O)n(C)c3)=C2N2CCOCC2)cc1,.,/,69,.,117,.,113,112,.,-32,37,
Cc1ccc(NC(=O)C2CCN(C(=O)c3cccs3)CC2)cc1,.,.,.,.,.,.,/,/,/,/,/,
Cc1ccccc1Nc1cccc2nonc12,.,40.4,.,.,36.6,.,42.1,53.8,/,/,/,Rpn11 confirm=.;MMP-2 counter-1=.;Thrombin FP=.
